Source: article PMC5974556 (ChemistryOpen, 2018)
≈ marks a conversion by molar mass, not a printed value. Where a name gives a salt, the structure may show the parent alone. Marks after values point to notes of the source that are not given here.

What was measured:
[1] = Water solubility, shake flask method in 0.1 M phosphate buffer pH 6.8; assay type: physicochemical; conditions: 37 °C, pH 6.8, aqueous buffer, thermodynamic from solid
Procedure, shortened: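 Excess solid added to 1 mL sodium phosphate buffer, pH 6.8. Two conditions: 90 min sonication at 37 °C, or 30 min sonication at 37 °C, 23 h shaking at 300 rpm, then 30 min sonication. Centrifuged 14000 rpm for 5 min, filtered (0.2 µm) at 37 °C and diluted in DMSO. Quantified by LC at maximum absorbance against standard curves; independent triplicates.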

[2] = Ferric reducing antioxidant power; conditions: chemical antioxidant capacity, n=3
Procedure, shortened: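 FRAP reagent made from acetate buffer, TPTZ in ethanol and FeCl3·6H2O in dilute HCl, mixed 10:1:1, with TPTZ and iron solutions fresh daily. Sample mixed with reagent 1:9, absorbance read at 593 nm after 4 min. Values expressed as Trolox equivalents by linear regression on a Trolox standard curve; α-tocopherol positive control.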

Caco‐2 cells [3] = assay: Mitochondria activity; assay type: cell-based; conditions: Homo sapiens, Caco-2, 72 h, read-out: Caco‐2 IC50 MTT
Procedure, shortened: (§1)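 Cells kept in DMEM+glutamax with 1% NEAA, 1% P/S and 10% FBS at 37 °C, 10% CO2. Seeded 2×10^4 per well for 24 h, then exposed 72 h to test compound at various concentrations in serum-free medium, in triplicate. MTT (5 mg/mL in PBS) added for 2 h, formazan dissolved in DMSO, read at 570 nm. IC50 from % survival; doxorubicin control; MTT and SRB data pooled, mean ± SD, n≥6.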

Caco‐2 cells [4] = assay: Protein content; assay type: cell-based; conditions: Homo sapiens, Caco-2, 72 h, read-out: Caco‐2 IC50 SRB
Procedure, shortened: (§2)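 Seeded 2×10^4 cells per well for 24 h, then treated with or without test compound for three days, in triplicate. Fixed with 50% TCA for 1 h at 4 °C, washed and dried. Stained 30 min at 4 °C with 0.4% sulforhodamine B in 1% acetic acid, rinsed with 1% acetic acid. Dye redissolved in Tris buffer, absorbance read at 490 nm. Doxorubicin control; MTT and SRB data pooled, mean ± SD, n≥6.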

EA.hy926 cells [5] = assay: Mitochondria activity; assay type: cell-based; conditions: Homo sapiens, EA.hy 926, 72 h, read-out: EA.hy926 IC50 MTT
Procedure, shortened: as §1

EA.hy926 cells [6] = assay: Protein content; assay type: cell-based; conditions: Homo sapiens, EA.hy 926, 72 h, read-out: EA.hy926 IC50 SRB
Procedure, shortened: as §2

HT‐29 cells [7] = assay: Mitochondria activity; assay type: cell-based; conditions: Homo sapiens, HT-29, 72 h, read-out: HT‐29 IC50 MTT
Procedure, shortened: as §1

HT‐29 cells [8] = assay: Protein content; assay type: cell-based; conditions: Homo sapiens, HT-29, 72 h, read-out: HT‐29 IC50 SRB
Procedure, shortened: as §2

HepG2 cells [9] = assay: Mitochondria activity; assay type: cell-based; conditions: Homo sapiens, HepG2, 72 h, read-out: HepG2 IC50 MTT
Procedure, shortened: as §1

HepG2 cells [10] = assay: Protein content; assay type: cell-based; conditions: Homo sapiens, HepG2, 72 h, read-out: HepG2 IC50 SRB
Procedure, shortened: as §2

Caco‐2 cells [11] = assay: Intracellular ROS; assay type: cell-based, human; conditions: protein content normalization, mean±SD, n≥3
Procedure, shortened: (§3)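 Cells grown in DMEM+glutamax with 1% NEAA, 1% P/S and 10% FBS at 37 °C, 10% CO2. Seeded at 2×10^4 cells/well for 24 h, then confluent cells were exposed to test compound at 1 or 10 µM in serum-free medium, with NAC as control. Cells were washed, loaded with DCFH-DA for 30 min, then kept 1 h in phenol red-free DMEM. Fluorescence read at ex 485/em 535 nm, normalised to same-well SRB protein (490 nm) and given as % of untreated cells. Mean ± SD, n≥3; two-tailed t-test with unequal variances.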

EA.hy926 cells [12] = assay: Intracellular ROS; assay type: cell-based; conditions: Homo sapiens; for activity at 1 µM: EA.hy 926, read-out: Intracellular ROS, percentage compared to the untreated control cells (ROS/SRB), EA.hy926, 1 μM; for activity at 10 µM: EA.hy 926, read-out: Intracellular ROS, percentage compared to the untreated control cells (ROS/SRB), EA.hy926, 10 μM
Procedure, shortened: as §3

HT‐29 cells [13] = assay: Intracellular ROS; assay type: cell-based; conditions: Homo sapiens; for activity at 1 µM: HT-29, read-out: Intracellular ROS, percentage compared to the untreated control cells (ROS/SRB), HT‐29, 1 μM; for activity at 10 µM: HT-29, read-out: Intracellular ROS, percentage compared to the untreated control cells (ROS/SRB), HT‐29, 10 μM
Procedure, shortened: as §3

HepG2 cells [14] = assay: Intracellular ROS; assay type: cell-based; conditions: Homo sapiens; for activity at 1 µM: HepG2, read-out: Intracellular ROS, percentage compared to the untreated control cells (ROS/SRB), HepG2, 1 μM; for activity at 10 µM: HepG2, read-out: Intracellular ROS, percentage compared to the untreated control cells (ROS/SRB), HepG2, 10 μM
Procedure, shortened: as §3

| SMILES | solubility at 90 min [1] [µM] | solubility at 24 h [1] [µM] | FRAP [2] [Trolox equiv per μM] | IC50 (Caco‐2 cells [3]) [µM] | IC50 (Caco‐2 cells [4]) [µM] | IC50 (EA.hy926 cells [5]) [µM] | IC50 (EA.hy926 cells [6]) [µM] | IC50 (HT‐29 cells [7]) [µM] | IC50 (HT‐29 cells [8]) [µM] | IC50 (HepG2 cells [9]) [µM] | IC50 (HepG2 cells [10]) [µM] | Intracellular ROS, percentage compared to the untreated control cells (ROS/SRB), Caco‐2, 1 μM (Caco‐2 cells [11]) | Intracellular ROS, percentage compared to the untreated control cells (ROS/SRB), Caco‐2, 10 μM (Caco‐2 cells [11]) | activity at 1 µM (EA.hy926 cells [12]) [%] | activity at 10 µM (EA.hy926 cells [12]) [%] | activity at 1 µM (HT‐29 cells [13]) [%] | activity at 10 µM (HT‐29 cells [13]) [%] | activity at 1 µM (HepG2 cells [14]) [%] | activity at 10 µM (HepG2 cells [14]) [%] |
| --- | --- | --- | --- | --- | --- | --- | --- | --- | --- | --- | --- | --- | --- | --- | --- | --- | --- | --- | --- |
| CC(C)CNC(=C\C(=O)/C=C/c1cccnc1)/C=C/c1cccnc1 [5 a, (1E,4Z,6E)‐5‐Isobutylamino‐1,7‐di(pyridin‐3‐yl)hepta‐1,4,6‐trien‐3‐one] | 168 ± 6 (≈ 56.2 µg/mL) | 303 ± 16 (≈ 101 µg/mL) | 0.03 | 45.3 ± 10.5 | 31.6 ± 9 | 33 ± 9.5 | 35.9 ± 7.2 | 37.6 ± 1.8 | 30.9 ± 10.9 | 26.2 ± 0.3 | 20.8 ± 1.5 | 109.8±7.4% | 114.7±3.1^[b] % | 88.7 ± 9.3 | 93.4 ± 14.6 | 103 ± 11.1 | 84.1 ± 2.5 | 90.7 ± 13.7 | 94 ± 4.6 |
| O=C(/C=C(/C=C/c1cccnc1)NC1CCCCC1)/C=C/c1cccnc1 [5 b, (1E,4Z,6E)‐5‐Cyclohexylamino‐1,7‐di(pyridin‐3‐yl)hepta‐1,4,6‐trien‐3‐one] | 11.3 ± 0.6 (≈ 4.06 µg/mL) | 12.2 ± 0.6 (≈ 4.39 µg/mL) | 0.00 | 65.6 ± 2.1 | 60.8 ± 6 | 40.2 ± 1.4 | 53 ± 1.9 | 36.4 ± 7.9 | 19.4 ± 0.9 | > 75 | > 75 | 101.3±0.9% | 117.7±5.6^[b] % | 89.1 ± 4.2 | 114 ± 9.5 | 93.7 ± 13.2 | 90.6 ± 2.8 | 92.3 ± 7.8 | 98.8 ± 4.6 |
| COCCNC(=C\C(=O)/C=C/c1cccnc1)/C=C/c1cccnc1 [5 c, (1E,4Z,6E)‐5‐(2‐Methoxyethylamino)‐1,7‐di(pyridin‐3‐yl)hepta‐1,4,6‐trien‐3‐one] | 895 ± 18 (≈ 300 µg/mL) | 2280 ± 174 (≈ 766 µg/mL) | 0.00 | 53.8 ± 0.6 | 49.1 ± 0.6 | 60 ± 10.5 | 63 ± 8.3 | 55.3 ± 12.5 | 46 ± 15.8 | 56.7 ± 3.7 | 66.4 ± 1.3 | 102.4±8.8% | 243.2±17.5^[b] % | 83.7 ± 6.7 | 89.5 ± 2.7 | 100 ± 5.8 | 88.1 ± 3.6 | 94.8 ± 4 | 88.4 ± 5.3 |
| COCCCNC(=C\C(=O)/C=C/c1cccnc1)/C=C/c1cccnc1 [5 d, (1E,4Z,6E)‐5‐(3‐Methoxypropylamino)‐1,7‐di(pyridin‐3‐yl)hepta‐1,4,6‐trien‐3‐one] | 897.4 ± 1.1 (≈ 314 µg/mL) | 2310 ± 90 (≈ 808 µg/mL) | 0.01 | 28.5 ± 3.5 | 36 ± 0.1 | 70.6 ± 2.5 | 72.7 ± 3.7 | 59.6 ± 7.7 | 51.5 ± 6.1 | > 75 | > 75 | 101.5±9.2% | 110.6±5.3^[b] % | 102 ± 5.8 | 98.3 ± 2 | 102 ± 19.4 | 95.1 ± 14 | 92.3 ± 4.6 | 89.4 ± 3.1 |
| O=C(/C=C(/C=C/c1cccnc1)NCCO)/C=C/c1cccnc1 [5 e, (1E,4Z,6E)‐5‐(2‐Hydroxyethylamino)‐1,7‐di(pyridin‐3‐yl)hepta‐1,4,6‐trien‐3‐one] | 4350 ± 260 (≈ 1400 µg/mL) | 4850 ± 140 (≈ 1560 µg/mL) | 0.04 | > 75 | > 75 | > 75 | > 75 | > 75 | > 75 | > 75 | > 75 | 111.4±8.9% | 118.6±2.8^[c] % | 102 ± 1.6 | 115 ± 7.6 | 93.9 ± 5.5 | 110 ± 3.7 | 88.6 ± 15.2 | 92.1 ± 5.1 |
| O=C(/C=C(/C=C/c1cccnc1)NCCCO)/C=C/c1cccnc1 [5 f, (1E,4Z,6E)‐5‐(3‐Hydroxypropylamino)‐1,7‐di(pyridin‐3‐yl)hepta‐1,4,6‐trien‐3‐one] | 1470 ± 24 (≈ 494 µg/mL) | 4270 ± 332 (≈ 1430 µg/mL) | 0.04 | > 75 | > 75 | > 75 | > 75 | > 75 | > 75 | > 75 | > 75 | 102.5±2.3% | 115.4±8.5% | 88.7 ± 1.6 | 102 ± 1.6 | 95.4 ± 1.7 | 96 ± 12.7 | 84.8 ± 2.5 | 74.4 ± 3.2 |
| COCCCN1C(/C=C/c2cccnc2)=CC(=O)CC1c1cccnc1 (centres unmarked) [6 d, (E)‐1‐(3‐Methoxypropyl)‐2‐(pyridin‐3‐yl)‐6‐[2‐(pyridin‐3‐yl)vinyl]‐2,3‐dihydropyridin‐4(1H)‐one] | 1280 ± 61.2 (≈ 448 µg/mL) | 2980 ± 166 (≈ 1040 µg/mL) | 0.00 | > 75 | > 75 | > 75 | > 75 | > 75 | > 75 | > 75 | > 75 | 90.8±6.3% | 89.9±3.4% | 95.2 ± 5 | 98.3 ± 5.3 | 83.4 ± 5.6 | 88.4 ± 4.1 | 85.6 ± 8.9 | 95.7 ± 10 |
| COc1cccc2c1C(=O)c1c(O)c3c(c(O)c1C2=O)C[C@@](O)(C(=O)CO)C[C@@H]3O[C@H]1C[C@H](N)[C@H](O)[C@H](C)O1 [Dox, doxorubicin hydrochloride, reference compound] |  |  |  | 11.1 ± 1 | 12.1 ± 0.8 | 1.4 ± 0.5 | 1.4 ± 0.3 | 4 ± 0.9 | 3.5 ± 0.4 | 5.5 ± 1.4 | 2.5 ± 1.2 |  |  |  |  |  |  |  |  |
| CC(=O)N[C@@H](CS)C(=O)O [N‐acetyl‐L‐cysteine, reference compound] |  |  |  | > 75 | > 75 |  |  |  |  |  |  | 55.7±5.8^[c] % | 47.8±2.6^[c] % | 79.6 ± 11.1 | 79.6 ± 7.4 | 90.1 ± 12 | 87.7 ± 3.7 | 73.1 ± 2.7 | 70.5 ± 3.1 |
| Cc1c(C)c2c(c(C)c1O)CC[C@@](C)(CCC[C@H](C)CCC[C@H](C)CCCC(C)C)O2 [α‐tocopherol, reference compound] |  |  | 0.76 |  |  |  |  |  |  |  |  |  |  |  |  |  |  |  |  |
